In ChEMBL document CHEMBL1122113, “Synthesis and antitumor activity of new platinum complexes” (J Med Chem, 1982):
Values joined by “and” are separate entries in the source; they are usually repeats but may differ in a detail not shown here. Identical values can stand only once.

Key:
[1] = tested on: L1210; assay: In vitro inhibition of L1210 leukemia cells growth.; format: functional, cell-based; conditions: Mus musculus
In short: (§1)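 Murine L1210 and PDD-resistant L1210/PDD cells kept in McCoy's 5A with 10% fetal calf serum. Compounds in water or Me2SO, or as suspensions, added to inoculated medium; Me2SO at most 0.2% final. Seeding about 5 × 10^4 cells/mL, then 96 h at 37 °C in 5% CO2. Density measured by electronic cell counter. ID50 (µg/mL) from growth inhibition.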

[2] = tested on: L1210; assay: In vitro inhibition of PDD resistant subline L1210/PDD growth.; format: functional, cell-based; conditions: Mus musculus; in short: as §1
[3] = tested on: Mus musculus; assay: Activity against L1210 leukemia cells was measured as treated by control on ip administration of 1 mg/kg in mice; format: functional, organism-based; design: dose 1 mg/kg; conditions: at 1 mg/kg
[4] = tested on: Mus musculus; assay: Activity against L1210 leukemia cells was measured as treated by control on ip administration of 10 mg/kg in mice; format: functional, organism-based; design: dose 10 mg/kg; conditions: at 10 mg/kg
[5] = tested on: Mus musculus; assay: Activity against L1210 leukemia cells was measured as treated by control on ip administration of 5 mg/kg in mice; format: functional, organism-based; design: dose 5 mg/kg; conditions: at 5 mg/kg
[6] = tested on: Mus musculus; assay: Activity against L1210 leukemia cells was measured as treated by control on ip administration of 50 mg/kg in mice;Toxic; format: functional, organism-based; design: dose 50 mg/kg; conditions: at 50 mg/kg
[7] = tested on: Mus musculus; assay: Activity against L1210 leukemia cells was measured as treated by control on ip administration of 0.62 mg/kg in mice; format: functional, organism-based; design: dose 0.62 mg/kg; conditions: at 0.62 mg/kg
[8] = tested on: Mus musculus; assay: Activity against L1210 leukemia cells was measured as treated by control on ip administration of 1.25 mg/kg in mice; format: functional, organism-based; design: dose 1.25 mg/kg; conditions: at 1.25 mg/kg
[9] = tested on: Mus musculus; assay: Activity against L1210 leukemia cells was measured as treated by control on ip administration of 2.5 mg/kg in mice; format: functional, organism-based; design: dose 2.5 mg/kg; conditions: at 2.5 mg/kg
[10] = tested on: Mus musculus; assay: Activity against L1210 leukemia cells was measured as treated by control on ip administration of 20 mg/kg in mice; format: functional, organism-based; design: dose 20 mg/kg; conditions: at 20 mg/kg
[11] = tested on: Mus musculus; assay: Activity against L1210 leukemia cells was measured as treated by control on ip administration of 40 mg/kg in mice; format: functional, organism-based; design: dose 40 mg/kg; conditions: at 40 mg/kg

Row | Substance | ID50 [1] [µg/mL] | ID50 [2] [µg/mL] | further results
1 | 1-(4-pyridiniumyl)-2-(1-trichloroplatinum-4-pyridiniumyl)ethane | > 10 | > 10 | 
2 | 1-(trichloro-dihydroxy)platinum-3-pyridiniumammonium | 4.5 | > 10 | 
3 | 1-chloroplatinumsulphate-3-pyridiniumammonium | 4.6 | > 10 | 
4 | 1-methyl-4-trichloroplatinumhexahydropyrazinediium | 9 | > 10 | 
5 | 1-pentachloroplatinum-3-pyridiniumammonium | 4.4 | > 10 | 
6 | 1-trichloroplatinum-1,4-diazoniabicyclo[2.2.2]octane | > 10 | > 10 | 
7 | 1-trichloroplatinum-3-pyridiniumammonium | > 10 | > 10 | 
8 | 1-trichloroplatinum-3-pyridiniumylmethanammonium | > 10 | > 10 | T/C [3]: 100%; T/C [4]: 125%; T/C [5]: 123% and 138%; T/C [6]: Toxic
9 | 1-trichloroplatinumhexahydro-1-pyridiniumammonium | 4.2 | > 10 | 
10 | 1-trichloroplatinumhexahydropyrazinediium | > 10 | > 10 | 
11 | 2,5-dimethyl-1-trichloroplatinumhexahydropyrazinediium | 10 | > 10 | 
12 | 2-(1-ethylhexahydro-2-pyridiniumyl)-1-trichloroplatinumpyridinium | > 10 | > 10 | 
13 | 3-(1-methyltetrahydro-1H-2-pyrroliumyl)-1-trichloroplatinumpyridinium | > 10 | > 10 | 
14 | 4-trichloroplatinum-4-azoniabicyclo[2.2.2]oct-2-ammonium | 2 | 5 | 
15 | N-methyl-1-trichloroplatinum-3-pyridiniumylmethanammonium | > 10 | > 10 | T/C [7]: 110%; T/C [8]: 122%; T/C [4]: 130%; T/C [9]: 126%; T/C [10]: 133%; T/C [5]: 120%
16 | ethyl(1-trichloroplatinum-2-pyridiniumyl)ammonium | > 10 | > 10 | 
17 | ethyl(1-trichloroplatinum-2-pyridiniumylmethyl)ammonium | > 10 | > 10 | T/C [4]: 139%; T/C [9]: 119%; T/C [10]: 140%; T/C [11]: 148%; T/C [5]: 122%
